Shown are actives, neighbours in structure and some others; about 4.1% of the full set was active somewhere.
MPTP block: blocks calcium-induced mitochondrial swelling; isolated mouse mitochondria, Ca2+ swelling absorbance, 30 min; inhibition, % at 10 µM; 360,000 tested, 1.4% active;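 active = inhibition of 50% or more, scaled per plate between neutral and stimulator controls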;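 also: 0% = DMSO wells given calcium and 100% = 1 mM EGTA wells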
SMARCA2 activ: SMARCA2 function activation, primary screen. MG213 cells, MMTV-luciferase reporter, dexamethasone, overnight. activation, % at 9.1 µM. 370,000 tested, 1% active. AID 652017; in the data active = activation above about 7.8%;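 also: 0% = vehicle wells and 100% = reference activator wells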
MC4R antagonist: blocks human MC4R cAMP signaling; P32245; MC4R-expressing cells, MTII-stimulated cAMP, LANCE TR-FRET; inhibition, % at 6.5 µM; 360,000 tested, 0.48% active; AID 540295;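 active = inhibition above its plate's cutoff, the mean of tested wells on that plate plus 3 SD, cut at about 29% in these data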;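 also: 0% = Melanotan II alone and 100% = Melanotan II plus saturating MCL0020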
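Material: human MC4R-expressing U2OS cells. Probe or stimulus: Melanotan II challenge. Dosing: 6.5 µM single dose. Times: 30-min compound, 1-h challenge, 1-h detection, room temperature. Technique: TR-FRET with Eu-cAMP and labeled anti-cAMP, 671 nm. Replication: singlicate.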
ATG4B inh: blocks human ATG4B protease cleavage of LC3 substrate | Q9Y4P1 | ATG4B cleavage of LC3-PLA2, NBD-HPC fluorescence, 1 h | inhibition, % at 8.33 µM | 340,000 tested, 0.51% active; in the data active = inhibition above about 40%
Target sequence (Q9Y4P1 whole entry, looked up): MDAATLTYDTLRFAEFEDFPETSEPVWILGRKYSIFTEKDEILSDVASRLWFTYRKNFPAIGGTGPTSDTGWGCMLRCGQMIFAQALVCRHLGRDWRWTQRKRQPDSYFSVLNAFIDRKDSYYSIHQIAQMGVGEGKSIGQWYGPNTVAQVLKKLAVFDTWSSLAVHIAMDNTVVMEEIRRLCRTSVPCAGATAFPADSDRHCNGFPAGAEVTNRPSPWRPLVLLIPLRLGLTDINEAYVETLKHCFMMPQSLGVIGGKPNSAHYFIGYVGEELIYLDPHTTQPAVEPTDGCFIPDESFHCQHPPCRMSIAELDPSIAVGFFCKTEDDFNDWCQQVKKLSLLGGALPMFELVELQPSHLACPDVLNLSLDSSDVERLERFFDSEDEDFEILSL
MC4R ag barr: human MC4R agonism via beta-arrestin; 360,000 tested, 0.98% active; AID 540308; activation, % at 8.9 µM; P32245; U2OS MC4R beta-arrestin complementation, luminescence; percent of melanotan II response, DMSO zero;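 active = activation above a per-plate cutoff, the mean activation of sample wells on that plate plus 3 SD, cut at about 8% in these data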
U2OS cAMP counter: U2OS forskolin cAMP inhibition counter-screen; 1,600 tested, 26% active; parental U2OS, LANCE TR-FRET; inhibition, % at 6.5 µM; shares compounds with MC4R antagonist;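 active = mean inhibition over triplicates above the low-control well mean plus 3 SD, set per campaign, cut at about 13% in these data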;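 also: signal is single emission at 671 nm which falls as cellular cAMP rises; 0% = forskolin-stimulated wells and 100% = buffer without forskolin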
MC4R cAMP antag: human MC4R cAMP antagonism confirmation. inhibition, % at 6.5 µM. shares compounds with MC4R antagonist. 1,600 tested, 27% active. MC4R-expressing cells, MTII-stimulated cAMP, TR-FRET; in the data active = inhibition above about 29%;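 also: 0% = agonist stimulated wells alone and 100% = agonist stimulated wells plus saturating reference antagonist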
Numbers without * were called inactive; · = not tested or not shown.

SMILES | MPTP block | SMARCA2 activ | MC4R antagonist | ATG4B inh | MC4R ag barr | U2OS cAMP counter | MC4R cAMP antag
CCOc1ccc(-c2cc(C(C)=O)c3n(c2=O)CCC3)cc1 | · | -1 | · | · | · | · | ·
CCNC(=O)C1CCCN(C(=O)c2ccc(C#N)cc2)CC1 (stereo not given) | -2 | -1 | 7 | · | -1 | · | ·
CCC(OC(=O)c1ccc(S(C)(=O)=O)c([N+](=O)[O-])c1)C(=O)NC1C2CC3CC(C2)CC1C3 (stereo not given) | -1 | -2 | 60* | · | -2 | -9 | 12
COc1ccc(-c2nc(NC(=O)c3nc4nccc(C)n4n3)sc2C)cc1 | 0 | -3 | 25 | 0 | 1 | · | ·
CCOc1ccc(NC(=O)CCN2C(=O)c3cccc([N+](=O)[O-])c3C2=O)cc1 | 1 | -1 | 33* | 1 | 1 | 10 | 18
CCCOc1ccc(/C=C/C(=O)Nc2ccc([N+](=O)[O-])cc2C)cc1 | 1 | -5 | 1 | -12 | -1 | · | ·
CCCCC(CC)CO (stereo not given) | -1 | 0 | 4 | -30 | 0 | · | ·
O=C(Nc1ccc(C(=O)N2CCCC2)cc1)Nc1ccc(Cl)cc1Cl | -3 | 0 | 4 | -7 | -1 | · | ·
CC(C)CN1CCN(C(=O)COC(=O)c2ccc(S(C)(=O)=O)c([N+](=O)[O-])c2)CC1 | 0 | -11 | 31* | · | -1 | 23* | 41*
CCC(C)Sc1ccc(-c2nc3ccc(C)cn3c2NCc2ccccc2)cc1OC (stereo not given) | 13 | · | 35* | 23 | -1 | 18* | 44*
C=CCn1c(SCC(=O)Nc2nnc(CC)s2)nnc1-c1ccncc1 | 1 | -1 | 25 | 5 | -3 | · | ·
COc1ccc(S[C@]2(C(=O)N3CCOCC3)CC(=O)N(c3ccsc3)[C@@H]2c2ccc(OC)cc2)cc1 | · | 1 | · | · | · | · | ·
O=C(OCCN1CCCCC1)c1ccccc1Br | 0 | -3 | 30* | 8 | 0 | -1 | 0
CCOC(=O)C1CCCN(S(=O)(=O)c2cnc(Cl)c(Br)c2)C1 (stereo not given) | 1 | -1 | 52* | 6 | -2 | 15* | 38*
COc1ccc(C(C(=O)NC2CCCCC2)N(Cc2cccnc2)C(=O)c2snc(C(N)=O)c2N)cc1 (stereo not given) | 2 | -3 | 31* | 1 | -2 | -6 | -12
COc1ccc(-c2cc(C(=O)Nc3ccc(Br)cc3)no2)cc1 | -1 | -2 | 29* | 4 | 2 | 4 | 12
COc1cc(OC)c(OC)cc1CNC(=O)CCN1C(=O)c2cccc([N+](=O)[O-])c2C1=O | 1 | -4 | 32* | 6 | 0 | 5 | 13
CCN(C[C@H]1N[C@@](Cc2ccccc2)(C(=O)OC)[C@H]2C(=O)N(Cc3ccccc3)C(=O)[C@@H]12)S(=O)(=O)c1ccc(C(F)(F)F)cc1 | 1 | -6 | 38* | · | 3 | 1 | 1
COc1cccc2cc(C(=O)C3=C(O)C(=O)N(Cc4ccco4)C3c3cccnc3)oc12 (stereo not given) | -1 | · | 29* | -5 | 0 | 27* | 44*
Cc1ccc(-n2c(SC/C=C/c3ccccc3)nnc2-c2ccco2)cc1 | · | -3 | · | · | · | · | ·
COc1ccccc1CNc1ccc2c(c1)OC[C@H](CC(C)C)NS2(=O)=O | · | -4 | · | · | · | · | ·
COC(=O)C1=C(C)N(Cc2cccc(C(F)(F)F)c2)C(=NCc2cc(OC)c(OC)c(OC)c2)NC1c1ccccc1C(F)(F)F (stereo not given) | · | 0 | · | · | · | · | ·
COc1cc(-c2nnc(Sc3ccc(C(F)(F)F)cc3[N+](=O)[O-])o2)cc(OC)c1OC | 1 | -1 | 29* | 6 | 0 | 2 | 5
Cn1c(=O)[nH]c(=O)c2cc(C(=O)c3cc(F)ccc3O)cnc21 | -1 | -1 | 7 | -4 | -2 | · | ·
COc1cc(OC)cc(Oc2ccc(S(=O)(=O)N3CCCCC3)cc2[N+](=O)[O-])c1 | -1 | 0 | 30* | -7 | -1 | 9 | 22
SMILES | MPTP block | SMARCA2 activ | MC4R antagonist | ATG4B inh | MC4R ag barr | U2OS cAMP counter | MC4R cAMP antag
COc1ccccc1-c1c(-c2ccc(OCC(=O)NN)cc2O)n[nH]c1C(F)(F)F | 0 | -4 | 12 | -2 | 3 | · | ·
O=C(N[C@H]1C[C@@H]2O[C@H](CO)CC[C@@H]2O[C@@H]1CCc1ccc(-c2cccnc2)cc1)c1cccc(F)c1 | · | -1 | · | · | · | · | ·
Cc1ccc(C)c(NC(=O)c2cccc3c2-c2ccccc2C3=O)c1 | · | 2 | · | · | · | · | ·
C=CCN1[C@@H](Cc2ccccc2)COc2cccc(N3CCCC3)c2S1(=O)=O | · | -2 | · | · | · | · | ·
CCN=C1SC(CC(N)=O)C(=O)N1CC (stereo not given) | -2 | -4 | 32* | 3 | 2 | 4 | 4
O=C(COC(=O)c1cc(S(=O)(=O)N2CCCC2)ccc1O)Nc1ccc(S(=O)(=O)N2CCOCC2)cc1 | 11 | 1 | 33* | -9 | 2 | -10 | -26
O=S(=O)(c1ccc(Cl)c(NC(=S)N/N=C/c2ccc(O)cc2)c1)N1CCOCC1 | 10 | -3 | -4 | -21 | -3 | · | ·
O=S(=O)(Nc1cc(Sc2ncn[nH]2)c(O)c2ccccc12)c1ccccc1 | 1 | -12 | 53* | 7 | -2 | 10 | 8
CCOC(=O)c1c(NC(=O)COC(=O)CNC(=O)c2ccc(Cl)cc2Cl)sc(C(=O)N(C)C)c1C | -1 | 1 | 31* | -5 | -1 | 6 | 8
CCOC(=O)c1c(NC(=O)COC(=O)CCNS(=O)(=O)c2ccccc2)sc(C(=O)NC)c1C | -1 | -2 | 31* | -4 | 0 | 5 | 5
COC(=O)c1c(NC(NC(=O)c2ccccc2)(C(F)(F)F)C(F)(F)F)sc2c1CCN(C)C2 | 0 | -3 | 8 | 3 | -2 | · | ·
C[C@H]1CN([C@@H](C)CO)C(=O)c2cccc(NC(=O)Nc3ccc(C(F)(F)F)cc3)c2O[C@@H]1CN(C)Cc1ccc(Cl)c(Cl)c1 | 2 | -1 | 41* | -8 | 2 | -3 | -12
CCOC(=O)[C@]12CCCCC/C=C\1N(CCc1ccc(Cl)cc1)C(=O)[C@H]2CC(=O)NCCc1ccccc1OC | · | -4 | · | · | · | · | ·
CCOC(=O)c1c(NC(=O)CCC(=O)O)sc2c1CC(C)(C)OC2 | -2 | 3 | 33* | 11 | -1 | 2 | -2
CN(C(=O)COC(=O)C(Cc1ccccc1)NC(=O)c1ccccc1)c1ccccc1 (stereo not given) | -1 | 1 | 15 | -11 | -1 | · | ·
COC(=O)c1ccccc1NC(=O)NCC1CCN(Cc2ccc(OC)cc2)CC1 | · | -3 | · | · | · | · | ·

From PubChem BioAssay
